Experimental data: ChEMBL document CHEMBL1143873, “Synthesis and biological evaluation of 2-alkylaminoethyl-1,1-bisphosphonic acids against Trypanosoma cruzi and Toxoplasma gondii targeting farnesyl diphosphate synthase” (Bioorg Med Chem, 2008)

How the values were obtained:
[1] = molecular target: T1, Farnesyl diphosphate synthase (Trypanosoma cruzi, UniProt Q8WS26); assay: Inhibition of Trypanosoma cruzi FPPS
T1 sequence (Q8WS26 whole entry): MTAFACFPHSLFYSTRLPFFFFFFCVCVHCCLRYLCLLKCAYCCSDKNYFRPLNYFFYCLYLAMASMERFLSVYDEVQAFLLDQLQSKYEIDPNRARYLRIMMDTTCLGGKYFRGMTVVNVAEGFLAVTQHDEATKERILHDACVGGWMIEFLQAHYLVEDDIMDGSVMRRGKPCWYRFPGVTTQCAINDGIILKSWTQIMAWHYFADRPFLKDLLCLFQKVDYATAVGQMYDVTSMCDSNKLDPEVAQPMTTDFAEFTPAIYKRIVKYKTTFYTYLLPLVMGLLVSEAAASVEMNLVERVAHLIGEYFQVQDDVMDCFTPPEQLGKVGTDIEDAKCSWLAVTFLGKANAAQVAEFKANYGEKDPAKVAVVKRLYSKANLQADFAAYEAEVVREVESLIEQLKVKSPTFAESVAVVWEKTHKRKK
In short: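 Recombinant TcFPPS (10–20 ng) started into prewarmed buffer of 10 mM Hepes pH 7.4, 5 mM MgCl2, 2 mM DTT, 100 μM [4-14C]IPP, 100 μM DMAPP; 30 min at 37 °C; quenched with HCl, then alkalinised; hexane-extracted product counted by scintillation.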

Toxoplasma gondii = assay: Growth inhibition of Toxoplasma gondii tachyzoites in HFF cells; assay type: functional, organism-based
[2] = molecular target: T2, Farnesyl diphosphate synthase (Toxoplasma gondii, UniProt Q197X6); assay: Inhibition of Toxoplasma gondii FPPS
T2 sequence (Q197X6 whole entry): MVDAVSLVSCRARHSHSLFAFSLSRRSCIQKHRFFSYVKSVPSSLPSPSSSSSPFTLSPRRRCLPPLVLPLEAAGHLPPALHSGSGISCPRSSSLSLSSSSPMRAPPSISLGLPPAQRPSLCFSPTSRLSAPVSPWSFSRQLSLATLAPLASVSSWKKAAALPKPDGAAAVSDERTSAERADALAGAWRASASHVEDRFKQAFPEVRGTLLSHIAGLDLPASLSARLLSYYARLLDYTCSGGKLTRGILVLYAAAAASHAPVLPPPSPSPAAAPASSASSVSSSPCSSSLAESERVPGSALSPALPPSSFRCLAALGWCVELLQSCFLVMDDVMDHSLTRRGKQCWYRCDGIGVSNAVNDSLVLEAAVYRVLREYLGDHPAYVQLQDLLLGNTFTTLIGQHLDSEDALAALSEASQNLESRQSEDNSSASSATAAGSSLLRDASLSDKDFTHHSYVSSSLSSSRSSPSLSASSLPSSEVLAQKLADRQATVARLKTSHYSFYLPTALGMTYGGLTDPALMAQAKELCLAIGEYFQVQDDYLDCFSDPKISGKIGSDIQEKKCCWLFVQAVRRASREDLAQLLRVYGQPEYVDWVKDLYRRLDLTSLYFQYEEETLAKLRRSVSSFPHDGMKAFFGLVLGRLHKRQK
In short: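 Recombinant TgFPPS (10–20 ng) started into prewarmed buffer of 10 mM Hepes pH 7.4, 1 mM MgCl2, 2 mM DTT, 100 μM [4-14C]IPP, 100 μM DMAPP; 30 min at 37 °C; quenched with HCl, then alkalinised; hexane-extracted product counted by scintillation.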

Trypanosoma cruzi [3] = assay: Growth inhibition of Trypanosoma cruzi amastigotes in rat L6E9 cells; assay type: functional, organism-based
Trypanosoma cruzi [4] = assay: Growth inhibition of Trypanosoma cruzi amastigotes in rat L6E9 cells at 10 uM; assay type: functional; conditions: read-out: GI

IC50 [1] [nM] | IC50 (Trypanosoma cruzi [3]) [nM] | SMILES | IC50 (Toxoplasma gondii) [nM] | IC50 [2] [nM] | inhibition of growth at 10 µM (Trypanosoma cruzi [4]) [%]
760 | 14000 | O=P(O)(O)C(CNN1CCCC1)P(=O)(O)O | 13300 | 361 | –
515 | > 50000 | CC(C)CNCC(P(=O)(O)O)P(=O)(O)O | 74500 | 181 | –
944 | > 50000 | CCC(C)NCC(P(=O)(O)O)P(=O)(O)O (stereo not drawn) | > 100000 | 112 | –
1210 | 10000 | CC(C)(C)NCC(P(=O)(O)O)P(=O)(O)O | 42800 | 286 | –
13 | – | O=P(O)(O)C(CNC1CCCCC1)P(=O)(O)O | 57300 | 337 | 36.3
287 | 6100 | O=P(O)(O)C(CNN1CCCCC1)P(=O)(O)O | 70600 | 165 | –

Continued, molecule first:

SMILES | IC50 [1] [nM] | IC50 (Trypanosoma cruzi [3]) [nM] | IC50 (Toxoplasma gondii) [nM] | IC50 [2] [nM] | inhibition of growth at 10 µM (Trypanosoma cruzi [4]) [%]
CCCNCC(P(=O)(O)O)P(=O)(O)O | 38 | > 50000 | 6330 | 298 | –
CCCCCCC(O)(P(=O)(O)O)P(=O)(O)O | – | 18000 | – | – | –
CCCCCCNCC(P(=O)(O)O)P(=O)(O)O | 490 | 840 | 9370 | 137 | –
N#CSCCOc1ccc(Oc2ccccc2)cc1 | – | 12000 | – | – | –
CCCCNCC(P(=O)(O)O)P(=O)(O)O | 2280 | 4800 | 48700 | 206 | –
CCCCCCCNCC(P(=O)(O)O)P(=O)(O)O | 58 | 10000 | > 50000 | 95 | –
CCCCCCCCNCC(P(=O)(O)O)P(=O)(O)O | 1010 | 4100 | 2600 | 87 | –
CC(C)NCC(P(=O)(O)O)P(=O)(O)O | 1400 | > 50000 | 69800 | 253 | –
CCCCCNCC(P(=O)(O)O)P(=O)(O)O | 1840 | 540 | > 50000 | 80 | –
CC(C)CCNCC(P(=O)(O)O)P(=O)(O)O | 420 | 10000 | 36900 | 275 | –
